47 compounds from ChEMBL document CHEMBL5214982, “Identification and Biochemical Characterization of Pyrrolidinediones as Novel Inhibitors of the Bacterial Enzyme MurA” (J Med Chem, 2022) can be followed below.

Molecules are shown by their SMILES. pIC50: −log10 of the molar value. Activity calls are given as the source filed them. The rule behind the calls is not given here.

The target in series [1] is UDP-N-acetylglucosamine 1-carboxyvinyltransferase (Escherichia coli K-12) (UniProt P0A749). The experiment in a line: Inhibition of wild type his tagged Escherichia coli K12 MurA at 20 uM using UDP-N-acetylglucosamine as substrate preincubated with substrate for 30 mins prior to compound addition for 15 mins followed by DTT and PEP addition and measured after 30 mins by malachite green based microplate reader analysis relative to control. The following applies: time 45.0 min.

Series [2] is described as follows: Stability in human plasma assessed as half life at by HPLC-MS analysis. The class given is ADME, cell-free.
Series [3] in a line: Stability in human plasma assessed as degradation at measured after 4 hrs by HPLC-MS analysis. Type of series: ADME, cell-free. The following applies: read-out: Drug degradation.
Series [4] has as its target UDP-N-acetylglucosamine 1-carboxyvinyltransferase (Escherichia coli K-12, UniProt P0A749). The experiment in a line: Inhibition of wild type his tagged Escherichia coli K12 MurA using UDP-N-acetylglucosamine as substrate […] for 15 mins followed by DTT and PEP addition and measured after 30 mins by malachite green based microplate reader analysis.
A short description of series [5]: Stability in human S9 fractions assessed as degradation at measured after 2 hrs by HPLC-MS analysis. Type of series: ADME, subcellular, Liver, S9 fraction. Conditions: read-out: Drug degradation.
The nature of series [6]: Stability in human S9 fractions assessed as half life at by HPLC-MS analysis. Type of series: ADME, subcellular, Liver, S9 fraction.
The next series concerns HepG2. The experiment in a line: Cytotoxicity against human HepG2 cells at upto 100 uM incubated for 24 hrs by MTT assay. The class given is toxicity, cell-based. Conditions: hepg2, 24 h. In short, it runs like this: (§1)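 MRC-5 (20,000/well) or HepG2 (25,000/well) seeded, treated next day for 24 h with eight concentrations up to 100 μM (DMSO solutions). Viability by MTT: medium replaced with 0.5 mg/ml MTT in DMEM, cells lysed in DMSO, absorbance at 560 nm. Three independent experiments.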
For orientation: Tetrazolium dyes change colour on reduction, which living cells bring about.

Another series has as its system MRC5. The experiment in a line: Cytotoxicity against human MRC5 cells at upto 100 uM incubated for 24 hrs by MTT assay. The class given is toxicity, cell-based. The following applies: mrc5, 24 h. In outline: as §1
Series [7] has as its target UDP-N-acetylglucosamine 1-carboxyvinyltransferase (Escherichia coli K-12) (UniProt P0A749). The experiment in a line: Inhibition of wild type his tagged Escherichia coli K12 MurA at 2 uM using UDP-N-acetylglucosamine as substrate […] for 15 mins followed by DTT and PEP addition and measured after 30 mins by malachite green based microplate reader analysis relative to control. The following applies: time 45.0 min.

Series [8] concerns UDP-N-acetylglucosamine 1-carboxyvinyltransferase (Escherichia coli K-12), P0A749 [C115D]. Nature of the series: Inhibition of […] his tagged Escherichia coli K12 MurA C115D mutant at 2 uM using UDP-N-acetylglucosamine as substrate in presence of DTT and PEP by microplate reader analysis relative to control. Conditions: time 45.0 min. In outline: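 His-tagged C115D MurA preincubated directly with compounds (no UNAG preincubation) 15 min rt; fosfomycin and test compound each 2 μM final, 2% DMSO. Master mix added: 150 μM UNAG, 150 μM PEP, 2 mM DTT, 25 mM Tris-HCl pH 7.5; 37 °C 30 min. Malachite green/molybdate stop, A625 after 5 min, no-enzyme background subtracted; three independent experiments.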

Series [9] deals with UDP-N-acetylglucosamine 1-carboxyvinyltransferase (Escherichia coli K-12) (UniProt P0A749). The experiment in a line: Inhibition of wild type his tagged Escherichia coli K12 MurA at 0.2 uM using UDP-N-acetylglucosamine as substrate preincubated with substrate for 15 mins prior to compound addition for 15 mins followed by DTT and PEP addition by dilution assay. In short, it runs like this:
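His-tagged WT MurA (30 μg) preincubated with 400 μM UNAG for 15 min, then with inhibitor (10 μM) for another 15 min. Mixture diluted 1:50 into master mix of 150 μM UNAG, 150 μM PEP, 2 mM DTT and 25 mM Tris-HCl pH 7.5 (final), giving 0.2 μM inhibitor; incubated 37°C 30 min. Malachite green/molybdate stop, A625 after 5 min, minus no-enzyme blank; three independent experiments.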

Sequence of UDP-N-acetylglucosamine 1-carboxyvinyltransferase (Escherichia coli K-12) (P0A749 whole entry): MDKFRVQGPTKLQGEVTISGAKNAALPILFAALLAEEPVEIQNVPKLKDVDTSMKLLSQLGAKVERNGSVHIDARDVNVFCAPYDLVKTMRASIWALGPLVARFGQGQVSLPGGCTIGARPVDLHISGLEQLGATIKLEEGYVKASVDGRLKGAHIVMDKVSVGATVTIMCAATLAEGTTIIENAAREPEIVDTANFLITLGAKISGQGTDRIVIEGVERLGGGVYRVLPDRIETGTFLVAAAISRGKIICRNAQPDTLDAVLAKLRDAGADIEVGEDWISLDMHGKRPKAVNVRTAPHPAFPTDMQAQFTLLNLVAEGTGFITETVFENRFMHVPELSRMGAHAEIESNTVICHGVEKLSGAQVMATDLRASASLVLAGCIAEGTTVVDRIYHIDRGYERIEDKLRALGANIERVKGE
Sequence of UDP-N-acetylglucosamine 1-carboxyvinyltransferase (P0A749 whole entry): as above
Sequence of UDP-N-acetylglucosamine 1-carboxyvinyltransferase (Escherichia coli K-12), P0A749 [C115D] (P0A749 whole entry C115D): as the sequence (P0A749 whole entry) above, with C115D counted along it

As for `CCOC(=O)C1=C(O)C(=O)N(c2nc3ccc(C)cc3s2)C1c1ccc(-c2ccccc2)o1` (centres undefined), the inhibition in series [1] was determined as 37%. On to `CCCCNc1ccc(C(=O)OCCN(C)C)cc1` [TETRACAINE], for which the t1/2 in series [2] was found to be 20 min. The metabolised at 4 h in series [3] was 100%. On to `COC(=O)C1=C(O)C(=O)N(c2nc3ccc(C)cc3s2)C1c1ccc(-c2ccc(Cl)cc2)o1` (centres undefined), for which the pIC50 in series [4] is 4.80. Besides, the inhibition in series [1] came out at 59%. On to `CCOC(=O)C1=C(O)C(=O)N(c2nc3ccc(Br)cc3s2)C1c1ccc(-c2ccccc2)cc1` (centres undefined), for which, in series [4], the pIC50 was 4.68. Besides, the inhibition in [1] amounted to 52%. Regarding `Cc1ccc2nc(N3C(=O)C(O)=C(C(=O)OC(C)(C)C)C3c3ccccc3)sc2c1` (centres undefined), the inhibition in series [1] worked out at 38%.

Consider `CCOC(=O)C1=C(O)C(=O)N(c2ccc(Cl)cc2)C1c1ccc(Cl)cc1` (centres undefined), for which, in series [1], the inhibition worked out at 14%. Same read-out and setting: under `CCOC(=O)C1=C(O)C(=O)N(c2nc3c(s2)CCCC3)C1c1ccccc1` (centres undefined) stands 14%; under `CCOC(=O)C1=C(O)C(=O)N(c2nc3ccccc3s2)C1c1ccccc1` (centres undefined), 0%. The same measure, in the same setting: in the case of `CCOC(=O)C1=C(O)C(=O)N(c2nc3ccc(C)cc3s2)C1c1ccc2cc(O)ccc2c1` (centres undefined) it was 43%. Compound `CCOC(=O)C1=C(O)C(=O)N(c2nc3ccc(C)cc3s2)C1c1ccc(-c2ccc(Cl)cc2)o1` (centres undefined) had a pIC50 in series [4] of 5.00. Besides, the inhibition in series [1] was 75%.

Consider `CCOC(=O)C1=C(O)C(=O)N(c2nc3ccc(C)cc3s2)C1c1nc2ccccc2s1` (centres undefined), for which the inhibition in series [1] was determined as 12%. As for `C[C@]12CC[C@H]3[C@@H](CCC4=CC(=O)CC[C@@]43C)[C@@H]1CC[C@@H]2O` [TESTOSTERONE], in [5], the metabolised at 2 h stood at 89%. Besides, the t1/2 in series [6] was determined as 5.9 min. For `CCOC(=O)C1=C(O)C(=O)N(c2nc3ccc(C)cc3s2)C1c1ccc2ccccc2c1` (centres undefined), the inhibition in series [1] turned out to be 44%. `CCOC(=O)C1=C(O)C(=O)N(c2nc3ccc(C)cc3s2)C1c1ccc(OC)c2ccccc12` (centres undefined) gave a negative logarithm of the IC50 (pIC50) in series [4] of 5.02. In series [1], the inhibition is 74%. Regarding `CCOC(=O)C1=C(O)C(=O)N(c2nc3c(Cl)cccc3s2)C1c1ccccc1` (centres undefined), in series [1], the inhibition worked out at 18%. For the compound `CCOC(=O)C1=C(O)C(=O)N(c2nc3ccc(C)cc3s2)C1c1ccccc1-c1ccccc1` (centres undefined), the pIC50 in series [4] is 4.77. In addition, the inhibition in series [1] is 57%.

Compound `CCOC(=O)C1=C(O)C(=O)N(c2nc3ccc(C)cc3s2)C1c1ccc(-c2ccc(C(F)(F)F)cc2Cl)o1` (centres undefined) showed a pIC50 in series [4] of 5.32. Besides, in series [1], the inhibition amounted to 94%.

For `CCOC(=O)C1=C(O)C(=O)N(c2nc3c(F)cc(F)cc3s2)C1c1ccc(-c2ccccc2)cc1` (centres undefined), the pIC50 in series [4] is 5.12. In addition, the inhibition in series [1] was determined as 76%. `CCOC(=O)C1=C(O)C(=O)N(c2nc3ccc(C(F)(F)F)cc3s2)C1c1ccc(-c2ccccc2)cc1` (centres undefined) showed a pIC50 in series [4] of 5.21. Moreover, the inhibition in series [1] came out at 70%. In the case of `CCOC(=O)C1=C(O)C(=O)N(c2nc3ccc(C)cc3s2)C1c1cccnc1` (centres undefined), the inhibition in [1] was 29%. In [4], `CCOC(=O)C1=C(O)C(=O)N(c2nc3cc(C)c(C)cc3s2)C1c1ccc(-c2ccccc2)cc1` (centres undefined) gave a pIC50 of 5.24. Moreover, the inhibition in series [1] was found to be 85%. Consider `CCOC(=O)C1=C(O)C(=O)N(c2nc3ccc(C)cc3s2)C1c1cccc2ccccc12` (centres undefined), for which the pIC50 in series [4] was 4.82. Also, the inhibition in series [1] was found to be 54%. In turn, `CCOC(=O)C1=C(O)C(=O)N(c2nc3ccc(C)cc3s2)C1c1ccc(-c2ccccc2)cc1` (centres undefined) showed a pIC50 in series [4] of 5.07. For the same compound, the inhibition in series [1] came to 76%. Regarding `CCOC(=O)C1=C(O)C(=O)N(c2nc3ccc(C)cc3s2)C1c1cc(-c2ccccc2)cs1` (centres undefined), the pIC50 in series [4] is 5.00. For the same compound, the inhibition in series [1] came out at 72%. Regarding `CCOC(=O)C1=C(O)C(=O)N(c2nc3c(C)cccc3s2)C1c1ccccc1` (centres undefined), the inhibition in series [1] amounted to 0%.

Take `CCOC(=O)C1=C(O)C(=O)N(c2nc3ccccc3s2)C1c1ccc(-c2ccccc2)cc1` (centres undefined): the inhibition in series [1] is 45%. Same read-out and setting: under `CCOC(=O)C1=C(O)C(=O)N(c2nc3ccc(Cl)cc3s2)C1c1ccc(Cl)cc1` (centres undefined) stands 34%. In the case of `CCOC(=O)C1=C(O)C(=O)N(c2nc3ccc(Oc4ccccc4)cc3s2)C1c1ccccc1` (centres undefined), in series [4], the pIC50 was 4.77. The inhibition in series [1] is 53%. For `Cc1cccc2sc(N3C(=O)C(O)=C(C(=O)OC(C)(C)C)C3c3ccccc3)nc12` (centres undefined) the same measures were 4.96 and 67%. As for `CCOC(=O)C1=C(O)C(=O)N(c2nc3ccc(Cl)cc3s2)C1c1ccccc1` (centres undefined), the inhibition in [1] was 14%. Turning to `CC(C)(C)OC(=O)C1=C(O)C(=O)N(c2nc3ccc(Cl)cc3s2)C1c1ccccc1` (centres undefined), in series [1], the inhibition was found to be 38%. The same measure, in the same setting: in the case of `CCOC(=O)C1=C(O)C(=O)N(c2ccccc2)C1c1ccc(-c2ccccc2)cc1` (centres undefined) it was 13%.

As for `CCOC(=O)C1=C(O)C(=O)N(c2nc3ccc(C)cc3s2)C1c1ccc(-c2ccc(Cl)nn2)cc1` (centres undefined), in series [1], the inhibition stood at 36%. On the same count and under the same terms, under `CCOC(=O)C1=C(O)C(=O)N(c2nc3c(ccc4ccccc43)s2)C1c1ccccc1` (centres undefined) stands 36%. For the compound `CCOC(=O)C1=C(O)C(=O)N(c2nc3c(OC)cccc3s2)C1c1ccc(-c2ccccc2)cc1` (centres undefined), the pIC50 in series [4] was 4.60. Besides, the inhibition in [1] was found to be 31%. For the compound `CCOC(=O)C1=C(O)C(=O)N(c2nc3ccc(C)cc3s2)C1c1cccs1` (centres undefined), in [1], the inhibition amounted to 14%. `CCOC(=O)C1=C(O)C(=O)N(c2nc3ccc(C)cc3s2)C1c1ccccc1-c1cccs1` (centres undefined) had a pIC50 in [4] of 4.66. The inhibition in series [1] turned out to be 50%. Consider `CCOC(=O)C1=C(O)C(=O)N(c2nc3ccc(C)cc3s2)C1c1ccc(O)cc1` (centres undefined), for which, in series [1], the inhibition came out at 23%. For `Cc1ccc2nc(N3C(=O)C(O)=C(C(=O)OCCO)C3c3ccc(-c4ccc(Cl)cc4)o3)sc2c1` (centres undefined), the inhibition in [1] is 43%. Regarding `CCOC(=O)C1=C(O)C(=O)N(c2ccc(-c3ccccc3)cc2)C1c1ccccc1` (centres undefined), the inhibition in series [1] turned out to be 19%. In [4], `CCOC(=O)C1=C(O)C(=O)N(c2nc3ccc(Cl)cc3s2)C1c1ccc(-c2ccccc2)cc1` (centres undefined) had a pIC50 of 5.29. Besides, the Activity result in the series on HepG2 and in the series on MRC5 was “Non-Toxic” in each case. Further, the inhibition in series [1] stood at 78%. In the case of `CCOC(=O)C1=C(O)C(=O)N(Cc2ccc(Cl)cc2)C1c1ccc(-c2ccccc2)cc1` (centres undefined), in series [1], the inhibition turned out to be 40%.

With `C[C@@H]1O[C@@H]1P(=O)(O)O` [FOSFOMYCIN], the values for the inhibition in series [7], in series [8] and in series [1] were 31%, -4% and 78%, respectively. For the same compound, in series [9], the inhibition entry is “Active”. The compound further had a pIC50 in [4] of 5.28.

For the compound `CCOC(=O)C1=C(O)C(=O)N(c2nc3c(Cl)cccc3s2)C1c1ccc(-c2ccccc2)cc1` (centres undefined), the pIC50 in series [4] was 5.15. Moreover, in [1], the inhibition amounted to 73%. Regarding `CCOC(=O)C1=C(O)C(=O)N(c2nc3ccc(C)cc3s2)C1c1ccco1` (centres undefined), in series [1], the inhibition is 21%. As for `CCOC(=O)C1=C(O)C(=O)N(c2nc3ccc(OC)cc3s2)C1c1ccc(-c2ccccc2)cc1` (centres undefined), the pIC50 in [4] is 4.66. In [1], the inhibition turned out to be 51%.

For `CCOC(=O)C1=C(O)C(=O)N(c2nc3ccc(C)cc3s2)C1c1ccccc1` (centres undefined), the inhibition in series [1] was 26%.

By inhibition is commonly meant the drop in the measured response relative to a control, in per cent. By pIC50 is commonly meant the negative decadic logarithm of the IC50, by convention in mol/L. Lower therefore signals a high IC50.
